Series [1] deals with DU-145. In words: Antiproliferative activity against human DU145 cells assessed as T/C value at 1 x 10^2 uM incubated for 96 hrs by propidium iodide based 2D monolayer assay. Type of series: functional. An outline of the steps: (§1)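 Cells were kept in RPMI 1640 with 25 mM HEPES, 10% FCS and gentamicin at 37 °C under 5% CO2, and plated at 4,000-20,000 cells/well. After 24 h recovery, compound in medium or medium alone (control wells) was added at 10 half-log concentrations from 0.0032 to 100 µM, in triplicate, with at most 0.3% DMSO. After 96 h, wells were PBS-washed, stained with 7 µg/ml PI and 0.1% Triton X-100, and fluorescence read at 530/620 nm. IC50 came from a 4-parameter fit, geometric mean.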

In series [2] the test system is DU-145. The series is described as follows: Antiproliferative activity against human DU145 cells assessed as T/C value at 1 x 10^1 uM incubated for 96 hrs by propidium iodide based 2D monolayer assay. Type of series: functional. A digest of the protocol: (§2)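 After 24 h recovery, compound in medium or medium alone (control wells) was added at 10 half-log concentrations from 0.0032 to 100 µM, in triplicate, with at most 0.3% DMSO. After 96 h, wells were PBS-washed, stained with 7 µg/ml PI and 0.1% Triton X-100, and fluorescence read at 530/620 nm. IC50 came from a 4-parameter fit, geometric mean.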

Series [3] deals with DU-145. In words: Antiproliferative activity against human DU145 cells assessed as T/C value at 3.2 x 10^-1 uM incubated for 96 hrs by propidium iodide based 2D monolayer assay. Type of series: functional. An outline of the steps: as §2
The test system of series [4] is LNCaP. The series is described as follows: Antiproliferative activity against human LNCAP cells assessed as T/C value at 1 uM incubated for 96 hrs by propidium iodide based 2D monolayer assay. Type of series: functional. An outline of the steps:
as §1

The subject of series [5] is LNCaP. In words: Antiproliferative activity against human LNCAP cells assessed as T/C value at 1 x 10^2 uM incubated for 96 hrs by propidium iodide based 2D monolayer assay. Type of series: functional. An outline of the steps:
as §1

For series [6], the system named is DU-145. The series is described as follows: Antiproliferative activity against human DU145 cells assessed as T/C value at 3.2 x 10^1 uM incubated for 96 hrs by propidium iodide based 2D monolayer assay. Type of series: functional. A digest of the protocol:
as §1

Series [7] concerns VCaP. The series is described as follows: Antiproliferative activity against human VCaP cells assessed as T/C value at 3.2 uM incubated for 96 hrs by propidium iodide based 2D monolayer assay. Type of series: functional. A digest of the protocol: as §1
In series [8] the test system is VCaP. The series is described as follows: Antiproliferative activity against human VCaP cells assessed as T/C value at 1 uM incubated for 96 hrs by propidium iodide based 2D monolayer assay. Type of series: functional. A digest of the protocol:
as §1

In series [9] the test system is CWR22R. In words: Antiproliferative activity against human 22Rv1 cells assessed as T/C value at 3.2 x 10^1 uM incubated for 96 hrs by propidium iodide based 2D monolayer assay. Type of series: functional. A digest of the protocol: as §1
Series [10] concerns VCaP. The series is described as follows: Antiproliferative activity against human VCaP cells assessed as T/C value at 1 x 10^-2 uM incubated for 96 hrs by propidium iodide based 2D monolayer assay. Type of series: functional. An outline of the steps: as §1
The test system of series [11] is DU-145. The series is described as follows: Antiproliferative activity against human DU145 cells assessed as T/C value at 1 x 10^-1 uM incubated for 96 hrs by propidium iodide based 2D monolayer assay. Type of series: functional. A digest of the protocol:
as §2

The test system of series [12] is LNCaP. In words: Antiproliferative activity against human LNCAP cells assessed as T/C value at 1 x 10^1 uM incubated for 96 hrs by propidium iodide based 2D monolayer assay. Type of series: functional. An outline of the steps:
as §1

The subject of series [13] is LNCaP. In words: Antiproliferative activity against human LNCAP cells assessed as T/C value at 1 x 10^-2 uM incubated for 96 hrs by propidium iodide based 2D monolayer assay. Type of series: functional. A digest of the protocol:
as §1

The nature of series [14]: Protein binding in plasma (unknown origin) at 5 uM by LC-MS/MS analysis. The following applies: read-out: PPB (converted). Type of series: ADME, cell-free. A digest of the protocol: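 Compound at 5 μM final in 100% plasma was dialysed against pH 7.4 buffer by equilibrium dialysis at 37 °C. Both sides were quantified by LC-MS/MS, unbound fraction was calculated, and results are given as % bound from duplicate experiments.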

Series [15] can be described thus: Metabolic stability in liver microsomes (unknown origin) assessed as half life at 3 uM measured upto 45 mins in presence of NADPH by LC-MS/MS analysis. Type of series: ADME, Microsome. A digest of the protocol:
(§3)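 Pooled liver microsomes at 0.5 mg/mL protein in 0.1 M phosphate buffer pH 7.4 were incubated with 3 μM compound (0.25% DMSO) at 37 °C. Reactions were started with 1 mM NADPH and sampled at 0, 5, 15, 30 and 45 min. A minus-NADPH control ran for 45 min. Reactions were quenched in methanol and analysed by LC-MS/MS to give CLint and t1/2.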
On the technique in general: Microsomes from liver hold many membrane-bound enzymes, among them those of drug oxidation.

Series [16] concerns the target hERG (KCNH2) (Homo sapiens, UniProt Q12809). In words: Inhibition of human ERG expressed in CHO cells at 25 uM by whole-cell voltage-clamp analysis relative to control. Type of series: cell-based. The following applies: CHO cells expressing human ERG. An outline of the steps: (§4)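 CHO cells expressing hERG were held in Dulbecco's PBS with Ca/Mg, pH 7–7.2, at room temperature. Tail currents were recorded by automated whole-cell voltage clamp after 300 s exposure. […] Quinidine served as positive control and 0.25% DMSO buffer as negative control.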

Series [17] can be described thus: Metabolic stability in liver microsomes (unknown origin) assessed as intrinsic clearance per mg of protein at 3 uM measured upto 45 mins in presence of NADPH by LC-MS/MS analysis. Type of series: ADME, Microsome. The settings on record: read-out: CLH. A digest of the protocol: as §3
Series [18] deals with Voltage-gated inwardly rectifying potassium channel KCNH2 (Homo sapiens, UniProt Q12809). The series is described as follows: Inhibition of human ERG expressed in CHO cells by whole-cell voltage-clamp analysis. Type of series: cell-based. A digest of the protocol:
as §4

The text below walks through data of ChEMBL document CHEMBL4364301 (Eur J Med Chem, 2019).

A value given as a limit tells only on which side of the number the result lay.

Voltage-gated inwardly rectifying potassium channel KCNH2, sequence (Q12809 whole entry): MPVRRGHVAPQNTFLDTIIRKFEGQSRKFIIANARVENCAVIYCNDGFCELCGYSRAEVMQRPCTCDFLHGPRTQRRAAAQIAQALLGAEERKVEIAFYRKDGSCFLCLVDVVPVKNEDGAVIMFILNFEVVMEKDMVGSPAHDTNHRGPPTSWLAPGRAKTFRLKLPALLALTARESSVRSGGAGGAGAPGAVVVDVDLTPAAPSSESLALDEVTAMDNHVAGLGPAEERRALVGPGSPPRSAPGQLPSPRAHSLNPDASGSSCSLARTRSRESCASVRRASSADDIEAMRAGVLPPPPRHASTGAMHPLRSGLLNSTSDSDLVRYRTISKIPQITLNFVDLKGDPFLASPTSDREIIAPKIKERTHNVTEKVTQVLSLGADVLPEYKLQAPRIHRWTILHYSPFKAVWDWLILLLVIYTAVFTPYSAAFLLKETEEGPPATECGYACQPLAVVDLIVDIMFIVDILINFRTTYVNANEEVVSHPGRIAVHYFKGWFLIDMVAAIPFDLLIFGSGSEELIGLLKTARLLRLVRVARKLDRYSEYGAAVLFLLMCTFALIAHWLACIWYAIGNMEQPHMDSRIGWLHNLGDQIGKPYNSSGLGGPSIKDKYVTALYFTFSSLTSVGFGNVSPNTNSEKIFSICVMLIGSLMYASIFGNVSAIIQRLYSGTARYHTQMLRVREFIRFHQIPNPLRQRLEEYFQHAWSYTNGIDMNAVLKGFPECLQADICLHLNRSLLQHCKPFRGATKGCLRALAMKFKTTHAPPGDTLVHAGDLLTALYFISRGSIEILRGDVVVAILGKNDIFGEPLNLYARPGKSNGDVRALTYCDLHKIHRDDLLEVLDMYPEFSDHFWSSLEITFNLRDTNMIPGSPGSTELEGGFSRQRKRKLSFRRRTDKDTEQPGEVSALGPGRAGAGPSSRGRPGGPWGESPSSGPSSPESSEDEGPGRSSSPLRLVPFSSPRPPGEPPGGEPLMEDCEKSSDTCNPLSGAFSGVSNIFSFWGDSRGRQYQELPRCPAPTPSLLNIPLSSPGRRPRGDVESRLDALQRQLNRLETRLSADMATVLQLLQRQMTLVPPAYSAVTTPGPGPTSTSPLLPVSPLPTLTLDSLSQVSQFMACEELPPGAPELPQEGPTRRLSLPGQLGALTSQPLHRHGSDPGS
hERG (KCNH2), sequence (Q12809 whole entry): as above

The term T/C denotes the result in the treated group divided by that in the control group, in per cent. As for `CC1(C)C(=O)N(c2ccc(C#N)cc2C(F)(F)F)C(=S)N1c1cccc(S(F)(F)(F)(F)F)c1`, the T/C in series [1] worked out at 83%; in series [2], 96%; in series [3] it was 110%; in [4], 79%; in [5], 21%; in [6], 87%. In addition, the T/C in series [7] is 64%; in [8], 76%; in series [9] it was 56%; in [10] it was 84%; in [11] it was 103%; in series [12], 36%. Moreover, the T/C in [13] came out at 91%.
As for `CC1(C)C(=O)N(c2ccc(C#N)cc2C(F)(F)F)C(=S)N1c1ccc(S(F)(F)(F)(F)F)cc1`, the T/C came to 16% in [1]; 53% in [2]; 115% in series [3]; 66% in series [4]; 7% in series [5]; 37% in series [6]. Further, the T/C came to 74% in series [7]; 85% in [8]; 17% in [9]; 100% in [10]; 114% in series [11]; 12% in series [12]. The T/C in [13] was 76%.
As to `CC1(C)C(=O)N(c2cccc(S(F)(F)(F)(F)F)c2)C(=S)N1c1cccc(C(F)(F)F)c1`, the T/C in series [1] is 76%; in series [2], 83%; in series [3], 108%; in series [4], 74%; in series [5], 22%; in series [6] it was 85%. Also, the T/C in series [7] came out at 71%; in series [8], 84%; in [9], 58%; in series [10], 82%; in [11] it was 101%; in [12], 23%. In addition, in series [13], the T/C is given as 94%.
In the case of `CC(O)(COc1cccc(S(F)(F)(F)(F)F)c1)C(=O)Nc1cc(C(F)(F)F)cc(C(F)(F)F)c1` (racemic), the T/C in [1] is listed as 0%; in series [2], 6%; in series [3], 117%; in series [4], 93%; in series [5], 2%; in series [6], 3%. For the same compound, the T/C is listed as 34% in [7]; 88% in series [8]; 2% in series [9]; 99% in [10]; 119% in [11]; 2% in series [12]. For the same compound, in series [13], the T/C is reported as 89%.
As usually defined, the half-life is the time in which the quantity being followed falls by half. As a reminder, the inhibition is the drop in the measured response relative to a control, in per cent. A high value points to strong suppression. A word on the IC50: it is the concentration that gives 50% inhibition. As to `CC(O)(COc1ccc(S(F)(F)(F)(F)F)cc1)C(=O)Nc1cc(C(F)(F)F)cc(C(F)(F)F)c1` (racemic), the T/C is 1% in series [1]; 16% in series [2]; 115% in series [3]; 89% in [4]; 1% in series [5]; 6% in series [6]. Also, the T/C amounted to 30% in series [7]; 98% in [8]; 7% in [9]; 102% in series [10]; 109% in series [11]; 8% in series [12]. In series [13], the T/C came to 92%. Also, in series [14], the fraction unbound at 5 µM was 0.091. Moreover, the half-life at 3 µM in [15] is 7.5 h. Further, the inhibition at 25 µM in [16] came out at 13.4%. Besides, the microsomal CLint at 3 µM in series [17] turned out to be 3.08 µL/min/mg. Further, the IC50 in [18] was greater than 25 µM.
Take `CC(O)(COc1cc(C(F)(F)F)cc(C(F)(F)F)c1)C(=O)Nc1cccc(S(F)(F)(F)(F)F)c1` (racemic): the T/C in series [1] was 0%; in series [2], 12%; in series [3], 116%; in series [4] it was 101%; in series [5] it was 2%; in [6], 5%. Further, the T/C was determined as 33% in series [7]; 94% in series [8]; 4% in series [9]; 87% in [10]; 114% in series [11]; 2% in series [12]. The T/C in [13] is 96%.
Turning to `CC(O)(COc1cccc(S(F)(F)(F)(F)F)c1)C(=O)Nc1ccc([N+](=O)[O-])c(C(F)(F)F)c1` (racemic), the T/C is recorded as 1% in series [1]; 9 - 16% in series [2]; 121 - 129% in series [3]; 84 - 93% in [4]; 1 - 2% in series [5]; 1% in series [6]. The T/C in series [7] is given as 81 - 87%; in series [8], 94 - 108%; in series [9] it was 2%; in series [10], 97 - 108%; in series [11], 118 - 124%; in series [12] it was 1 - 3%. Also, the T/C in [13] is 94 - 104%. In series [14], the fraction unbound at 5 µM was 0.015. For the same compound, in [15], the half-life at 3 µM turned out to be 7.18 h. Also, in series [16], the inhibition at 25 µM was found to be 38.1%. Also, in series [17], the microsomal CLint at 3 µM worked out at 3.21 µL/min/mg. Further, the IC50 in series [18] is greater than 25 µM.
As to `CC(O)(COc1cc(C(F)(F)F)cc(C(F)(F)F)c1)C(=O)Nc1ccc(S(F)(F)(F)(F)F)cc1` (racemic), the T/C in series [1] came to 1%; in series [2] it was 15%; in series [3], 113%; in series [4] it was 90%; in [5], 3%; in series [6], 5%. The T/C in [7] was determined as 37%; in series [8], 88%; in series [9] it was 8%; in series [10], 95%; in series [11], 109%; in [12], 6%. Besides, the T/C in series [13] came out at 88%.
Turning to `CC(O)(COc1ccccc1C(F)(F)F)C(=O)Nc1ccc(S(F)(F)(F)(F)F)cc1` (racemic), the T/C is recorded as 1% in series [1]; 1 - 20% in series [2]; 107 - 132% in series [3]; 25 - 60% in series [4]; 1 - 2% in series [5]; 4% in [6]. Moreover, the T/C was 19 - 45% in series [7]; 58 - 85% in series [8]; 1 - 3% in series [9]; 87 - 102% in series [10]; 108 - 127% in [11]; 1 - 2% in series [12]. Besides, the T/C in series [13] is 85 - 89%. The fraction unbound at 5 µM in series [14] is 0.014. In series [15], the half-life at 3 µM was 1.05 h. In series [16], this compound yielded an inhibition at 25 µM of 26.3%. The microsomal CLint at 3 µM in series [17] stood at 22 µL/min/mg. This compound returned an IC50 in [18] greater than 25 µM.
